pIC50: −log10 of the molar value. Several values for one entry are separate records, joined by “and”; a condition that tells them apart may be missing. Identical values can stand only once.
Legend:
[1] = test system: 3LL cell line; assay: accumulation of compound in 3LL cells was measured with DFMO by ICP-AES at 50 uM dose; type: functional, Mus musculus
Procedure, shortened: (§1)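 3LL cells exposed 24 h to derivative, BSH or BPA, with or without prior 24 h incubation with 5 mM DFMO; intracellular drug measured by ion-pair reversed-phase HPLC with o-phthalaldehyde fluorescence, or cellular boron by ICP-AES, per mg protein; mean ± SD; Student's t-test, p < 0.01.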

[2] = test system: 3LL cell line; assay: spermine levels in 3LL cells after the treatment of 50 uM of Compound; type: functional, cell-based; conditions: Mus musculus
Procedure, shortened: (§2)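 3LL cells incubated 24 h with derivative, some after 24 h pretreatment with 5 mM DFMO; perchloric acid extracts analyzed for putrescine, spermidine and spermine by ion-pair reversed-phase HPLC with o-phthalaldehyde post-column fluorescence, normalized to protein (Folin); mean ± SD.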

[3] = Compound was tested for accumulation of (50 uM) boronated polyamines in murine B16 melanoma cells; type: functional
Procedure, shortened: (§3)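 Rat C6, human U251 glioblastoma or murine B16 melanoma cells exposed 24 h to 50 µM boron-containing derivative, either directly or after 24 h preincubation with 5 mM DFMO; washed cells sonicated in 0.2 N perchloric acid, derivative quantified by ion-pair reversed-phase HPLC with o-phthalaldehyde fluorescence detection, normalized to protein; mean ± SD.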

[4] = test system: U-251; assay: Compound was tested for accumulation of (50 uM) boronated polyamines in human U251 glioblastoma cells; type: functional; procedure, shortened: as §3
[5] = test system: 3LL cell line; assay: spermidine levels in 3LL cells after the treatment of 50 uM of Compound; type: functional, cell-based; conditions: Mus musculus; procedure, shortened: as §2
[6] = Compound was tested for accumulation of (50 uM) boronated polyamines in rat C6 glioblastoma cells; type: functional; procedure, shortened: as §3
[7] = test system: CHO; assay: Compound was tested for accumulation in CHO cells by HPLC at 50 uM dose; type: functional, Cricetulus griseus
Procedure, shortened: (§4)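 CHO or polyamine-transport-deficient CHO-MG cells (proline 2 µg/mL added for CHO-MG), RPMI 1640 with 10% FCS, 37 °C, 5% CO2; seeded at 5 × 10⁴ cells/mL, derivative added 24 h later for 24 h; trypsin/EDTA harvest, three PBS washes, sonication in 0.2 N perchloric acid; derivative measured by ion-pair reversed-phase HPLC with o-phthalaldehyde/N-acetylcysteine fluorescence; per mg protein (Folin); mean ± SD.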

[8] = test system: 3LL cell line; assay: accumulation of compound in 3LL cells was measured with DFMO by HPLC at 50 uM dose; type: functional, Mus musculus; procedure, shortened: as §1
[9] = test system: 3LL cell line; assay: Effect on the growth of 3LL cells was evaluated using an MTT assay at 72 hour incubation; type: functional, cell-based; conditions: Mus musculus
[10] = test system: 3LL cell line; assay: accumulation of compound in 3LL cells was measured without DFMO by HPLC at 50 uM dose; type: functional, Mus musculus; procedure, shortened: as §1
[11] = target: Nucleic Acid; assay: (§5) DNA binding affinity (conc to decrease the fluorescence of the ethidium bromide-DNA complex by 50%); type: nucleic-acid assay, Bos taurus
[12] = test system: 3LL cell line; assay: accumulation of compound in 3LL cells was measured without DFMO by ICP-AES at 50 uM dose; type: functional, Mus musculus; procedure, shortened: as §1
[13] = test system: 3LL cell line; assay: Effect on the growth of 3LL cells by DFMO pretreatment at 48 hr incubation; type: functional, cell-based; conditions: Mus musculus
Procedure, shortened: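 3LL cells given 5 mM DFMO 24 h after seeding for a 24 h preincubation, then 48 h with spermidine or derivative; MTT readout; growth expressed relative to cells treated with DFMO only; mean ± SEM.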

[14] = test system: 3LL cell line; assay: Effect on the growth of 3LL cells was evaluated using an MTT assay at 48 hour incubation; type: functional, cell-based; conditions: Mus musculus
[15] = test system: CHO-MG; assay: Compound was tested for accumulation in CHO-MG cells by HPLC at 250 uM dose; type: functional, Cricetulus griseus; procedure, shortened: as §4
[16] = test system: CHO; assay: Compound was tested for accumulation in CHO cells by HPLC at 250 uM dose; type: functional, Cricetulus griseus; procedure, shortened: as §4
[17] = test system: 3LL cell line; assay: accumulation of compound in 3LL cells was measured without DFMO by HPLC at 250 uM dose; type: functional, Mus musculus; procedure, shortened: as §1
[18] = test system: 3LL cell line; assay: accumulation of compound in 3LL cells was measured with DFMO by HPLC at 250 uM dose; type: functional, Mus musculus; procedure, shortened: as §1
[19] = target: Nucleic Acid; assay: as §5; type: nucleic-acid assay
[20] = test system: 3LL cell line; assay: spermine levels in 3LL cells after the treatment of 250 uM of Compound; type: functional, cell-based; conditions: Mus musculus; procedure, shortened: as §2
[21] = test system: 3LL cell line; assay: accumulation of compound in 3LL cells was measured without DFMO by HPLC at 10 uM dose; type: functional, Mus musculus; procedure, shortened: as §1
[22] = test system: 3LL cell line; assay: spermidine levels in 3LL cells after the treatment of 250 uM of Compound; type: functional, cell-based; conditions: Mus musculus; procedure, shortened: as §2
[23] = test system: 3LL cell line; assay: accumulation of compound in 3LL cells was measured with DFMO by HPLC at 10 uM dose; type: functional, Mus musculus; procedure, shortened: as §1

| pIC50 [11] | SMILES | Activity [1] | Level (nM (mg of protein)-1) [2] | Accumulation [3] | Accumulation [4] | Level (nM (mg of protein)-1) [5] | Activity [8] | pIC50 [9] | Activity [12] | pIC50 [13] | pIC50 [14] | Accumulation [15] | Accumulation [16] | Activity [17] | Activity [18] | Activity [10] [nmol/mg protein] | other results |
| --- | --- | --- | --- | --- | --- | --- | --- | --- | --- | --- | --- | --- | --- | --- | --- | --- | --- |
| 4.43 | Cl.NCCCCNCCCNCc1ccc(B(O)O)cc1 | 5.68 nM (mg of protein)-1 | 7.25 | 4.75 nM (mg of protein)-1 and 9.26 nM (mg of protein)-1 | 1.65 nM (mg of protein)-1 | 0.14 | 4.18 nM (mg of protein)-1 | 3.40 | 2.7 nM (mg of protein)-1 | < 6.00 | 3.08 |  |  |  |  |  | Activity [6]: 1.63 nM (mg of protein)-1; Accumulation [7]: 4.78 nM (mg of protein)-1; Drug [10]: 2.01 nM (mg of protein)-1 |
|  | CC1(C)COB(c2cccc(CN(CCCN)CCCCN)c2)OC1.Cl |  |  |  |  |  |  |  |  |  |  | 3.71 nM (mg of protein)-1 | 5.65 nM (mg of protein)-1 | 4.52 nM (mg of protein)-1 | 3.93 nM (mg of protein)-1 |  |  |
|  | CC1(C)COB(c2ccc(CN(CCCN)CCCCN)cc2)OC1.Cl | 1.83 nM (mg of protein)-1 | 7.4 | 0.92 nM (mg of protein)-1 and 0.45 nM (mg of protein)-1 | 2.12 nM (mg of protein)-1 and 1.79 nM (mg of protein)-1 | 8.92 | 0.98 nM (mg of protein)-1 | < 3.00 | 3.46 nM (mg of protein)-1 | < 5.00 | < 3.00 | 3.84 nM (mg of protein)-1 | 5.05 nM (mg of protein)-1 | 3.35 nM (mg of protein)-1 | 2.55 nM (mg of protein)-1 | 2.6 | pIC50 [19]: 3.99; Accumulation [6]: 2.92 nM (mg of protein)-1 and 2.5 nM (mg of protein)-1 |
| 4.01 | NCCCCNCCCN [SPERMIDINE] |  |  |  |  |  |  |  |  |  |  |  |  |  |  |  |  |
| 3.51 | Cl.NCCCCN(CCCN)Cc1ccccc1 |  |  |  |  |  | 6.92 nM (mg of protein)-1 | < 3.00 |  | < 4.00 | < 3.00 | 5.55 nM (mg of protein)-1 | 13.64 nM (mg of protein)-1 | 6.11 nM (mg of protein)-1 | 5.46 nM (mg of protein)-1 | 4.92 | Level (nM (mg of protein)-1) [20]: 8.64; Activity [21]: 2.59 nM (mg of protein)-1; Level (nM (mg of protein)-1) [22]: 4.15; Activity [23]: 5.52 nM (mg of protein)-1 |

— ChEMBL document CHEMBL1134661, “N-Benzylpolyamines as vectors of boron and fluorine for cancer therapy and imaging: synthesis and biological evaluation” (J Med Chem, 2001)
